Tested on: TRAP5b
Assay: Serum TRAP5b solid-phase immunoassay
Type: in vivo, C57BL/6 mice
Details: 0.3 mg/kg RANKL twice a day for 10 days; PET/CT imaging study, n=4
How it was run: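 Male C57BL/6 mice (~23 g) got RANKL s.c. in the nape in 50 μL saline, twice a day for 10 days, under brief isoflurane; controls got vehicle. Blood was taken by submandibular venous puncture before biodistribution or at sacrifice. Serum was spun at 10,000 rpm for 5 min at 4°C and stored at −20°C. Osteoclastic TRAP5b was measured by solid-phase immunoassay. P<0.05 was significant.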

B1: RANKL: receptor activator of nuclear factor κB ligand, cytokine stimulating osteoclastogenesis; provided by Amgen (protein, UniProt O14788 140-317, looked up)
Tumor necrosis factor ligand …: IRAEKAMVDGSWLDLAKRSKLEAQPFAHLTINATDIPSGSHKVSLSSWYHDRGWAKISNMTFSNGKLIVNQDGFYYLYANICFRHHETSGDLATEYLQLMVYVTKTSIKIPSSHTLMKGGSTKYWSGNSEFHFYSINVGGFFKLRSGEEISIEVSNPSLLDPDQDATYFGAFKVRDID
  increase of serum TRAP5b, RANKL-treated vs control cohort: 1.6 fold

Source: PMC4277818 (Molecular imaging and biology : MIB : the official …, 2012)
